In ChEMBL document CHEMBL3739406, “Trisubstituted Thieno[3,2-b]pyrrole 5-Carboxamides as Potent Inhibitors of Alphaviruses” (J Med Chem, 2015):
Active and inactive are the calls of the source. The rule behind the calls is not given here.

Tests used:
[1] = Cytotoxicity against HEK293T cells assessed as cell viability at antiviral EC50 after 24 hrs by cell titer-glo luminescent cell viability assay; format: cell-based, HEK-293T; conditions: human, read-out: Activity
Outline: (§1)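 HEK 293T cells, 3 × 10⁴/well, seeded overnight, then exposed 24 h to compound (0.01–100 μM, triplicate) in DMEM pH 6.8 with 10% FBS. Viability read by CellTiter-Glo luminescence. Normalized to untreated (100%) and medium blank (0%); CC50 by five-parameter curve fit.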

Chikungunya virus [2] = experiment: Antiviral activity against Chikungunya virus infected in HEK293T cells assessed as reduction of infectivity measured at 24 hrs postinfection by gaussia luciferase reporter gene assay; format: functional, cell-based; conditions: HEK-293T
[3] = Selectivity index, ratio of CC50 for HEK293T cells to EC50 for Chikungunya virus infected in HEK293T cells; format: toxicity, cell-based, HEK-293T; conditions: human, read-out: Ratio CC50/EC50
[4] = Cytotoxicity against HEK293T cells assessed as reduction in cell viability after 24 hrs by cell titer-glo luminescent cell viability assay; format: cell-based, HEK-293T; conditions: human; outline: as §1
Chikungunya virus [5] = experiment: Antiviral activity against wild type Chikungunya virus IMT infected in HEK293T cells assessed as inhibition of infectivity measured at 24 hrs postinfection by FITC/DAPI staining based array scan VTI HCS reader analysis; format: functional, cell-based; conditions: HEK-293T
Chikungunya virus [6] = experiment: Antiviral activity against wild type Chikungunya virus IMT infected in HEK293T cells assessed as inhibition of nsP3 protein expression measured at 24 hrs postinfection by Western blot method; format: functional, cell-based; conditions: HEK-293T
Chikungunya virus [7] = experiment: Antiviral activity against wild type Chikungunya virus IMT infected in HEK293T cells assessed as inhibition of E2 protein expression measured at 24 hrs postinfection by Western blot method; format: functional, cell-based; conditions: HEK-293T
Onyong-nyong virus = experiment: Antiviral activity against O'nyong-nyong virus infected in HEK293T cells assessed as inhibition of infectivity measured at 24 hrs postinfection by FITC/DAPI staining based array scan VTI HCS reader analysis; format: functional, cell-based; conditions: HEK-293T
Chikungunya virus [8] = experiment: Antiviral activity against wild type Chikungunya virus IMT infected in HEK293T cells assessed as inhibition of infectivity at 5 uM measured at 24 hrs postinfection by FITC/DAPI staining based array scan VTI HCS reader analysis; format: functional; conditions: HEK-293T
Chikungunya virus [9] = experiment: Antiviral activity against wild type Chikungunya virus IMT infected in HEK293T cells assessed as reduction of viral nsP1 gene expression measured at 24 hrs postinfection by qRT-PCR method; format: functional, cell-based; conditions: HEK-293T
Sindbis virus = experiment: Antiviral activity against wild type Sindbis virus infected in HEK293T cells assessed as inhibition of infectivity measured at 24 hrs postinfection by FITC/DAPI staining based array scan VTI HCS reader analysis; format: functional, organism-based; conditions: HEK-293T
Chikungunya virus [10] = experiment: Antiviral activity against wild type Chikungunya virus IMT infected in HEK293T cells assessed as inhibition of nsP1 protein expression measured at 24 hrs postinfection by Western blot method; format: functional, cell-based; conditions: HEK-293T
Chikungunya virus [11] = experiment: Antiviral activity against wild type Chikungunya virus IMT infected in HEK293T cells assessed as reduction of viral E1 gene expression at 2.5 uM measured at 24 hrs postinfection by qRT-PCR method relative to control; format: functional, HEK-293T
Chikungunya virus [12] = experiment: Antiviral activity against wild type Chikungunya virus IMT infected in HEK293T cells assessed as reduction of viral nsP1 gene expression at 2.5 uM measured at 24 hrs postinfection by qRT-PCR method relative to control; format: functional, HEK-293T
Chikungunya virus [13] = experiment: Antiviral activity against wild type Chikungunya virus IMT infected in HEK293T cells assessed as reduction of viral E1 gene expression measured at 24 hrs postinfection by qRT-PCR method; format: functional, cell-based; conditions: HEK-293T
Chikungunya virus [14] = experiment: Antiviral activity against wild type Chikungunya virus IMT infected in HEK293T cells assessed as inhibition of capsid protein expression measured at 24 hrs postinfection by Western blot method; format: functional, cell-based; conditions: HEK-293T
HEK293 = experiment: Toxicity in HEK293T cells infected with Chikungunya virus IMT assessed as reduction in beta-actin protein expression at 0.1 to 5 uM measured at 24 hrs postinfection by Western blot method; format: cell-based; conditions: human, hek293, 24 h
Chikungunya virus [15] = experiment: Antiviral activity against wild type Chikungunya virus IMT infected in HEK293T cells assessed as inhibition of viral capsid protein at 5 uM measured at 24 hrs postinfection by Western blot method; format: functional, cell-based; conditions: HEK-293T
Chikungunya virus [16] = experiment: Antiviral activity against wild type Chikungunya virus IMT infected in HEK293T cells assessed as inhibition of nsP3 protein expression at 5 uM measured at 24 hrs postinfection by Western blot method; format: functional, cell-based; conditions: HEK-293T
Chikungunya virus [17] = experiment: Antiviral activity against wild type Chikungunya virus IMT infected in HEK293T cells assessed as inhibition of nsP1 protein expression at 5 uM measured at 24 hrs postinfection by Western blot method; format: functional, cell-based; conditions: HEK-293T
Chikungunya virus [18] = experiment: Antiviral activity against wild type Chikungunya virus IMT infected in HEK293T cells assessed as inhibition of E2 protein expression at 5 uM measured at 24 hrs postinfection by Western blot method; format: functional, cell-based; conditions: HEK-293T

## COc1ccc(Cn2c(C(=O)N3CCC(C(=O)NC4CC4)CC3)cc3sccc32)cc1
[1]
  viability at 24 h: > 80%
Chikungunya virus [2]
  EC50: 7.59 µM
[3]
  selectivity ratio: 2.8
[4]
  CC50 at 24 h: 21.4 µM
Chikungunya virus [5]
  EC50: 5.59 µM
  inhibition: Dose-dependent effect

## CCCNC(=O)C1CCN(C(=O)c2cc3sc(CNC(C)c4ccccc4)cc3n2Cc2ccc(OC)cc2)CC1 (configuration not stated)
[1]
  viability at 24 h: > 80%
Chikungunya virus [2]
  EC50: 8.44 µM
[3]
  selectivity ratio: 4
[4]
  CC50 at 24 h: 33.9 µM
Chikungunya virus [5]
  EC50: 13.5 µM
  inhibition: Dose-dependent effect

## CCCNC(=O)C1CCN(C(=O)c2cc3sc(Br)cc3n2Cc2ccc(OC)cc2)CC1
Chikungunya virus [6]
  inhibition: Dose-dependent effect
Chikungunya virus [7]
  inhibition: Dose-dependent effect
[1]
  viability at 24 h: > 80%
Chikungunya virus [2]
  EC50: 3.1 µM
Onyong-nyong virus
  EC50: 2.58 µM
Chikungunya virus [8]
  inhibition at 5 µM: 60%
[3]
  selectivity ratio: > 32
[4]
  CC50 at 24 h: > 100 µM
Chikungunya virus [9]
  Activity: Dose-dependent effect
Chikungunya virus [5]
  EC50: 1.96 µM
  inhibition: Dose-dependent effect
Sindbis virus
  EC50: 1.14 µM
Chikungunya virus [10]
  inhibition: Dose-dependent effect
Chikungunya virus [11]
  fold change (FC): 100
Chikungunya virus [12]
  fold change (FC): 100
Chikungunya virus [13]
  Activity: Dose-dependent effect
Chikungunya virus [14]
  inhibition: Dose-dependent effect
HEK293
  Activity: Non-toxic

## NC(=O)c1ncn([C@@H]2O[C@H](CO)[C@@H](O)[C@H]2O)n1 [RIBAVIRIN]
[1]
  viability at 24 h: > 80%
Chikungunya virus [2]
  EC50: 13.1 µM
Onyong-nyong virus
  EC50: 18.4 µM
Chikungunya virus [8]
  inhibition at 5 µM: 10%
Chikungunya virus [15]
  inhibition: inactive
Chikungunya virus [16]
  inhibition: inactive
Chikungunya virus [5]
  EC50: 20 µM
  inhibition: Dose-dependent effect
Chikungunya virus [17]
  inhibition: inactive
Sindbis virus
  EC50: 5.12 µM
Chikungunya virus [18]
  inhibition: inactive

## CCCNC(=O)C1CCN(C(=O)c2cc3sccc3n2Cc2ccc(OC)cc2)CC1
[1]
  viability at 24 h: > 80%
Chikungunya virus [2]
  EC50: 7 µM
[3]
  selectivity ratio: 2.7
[4]
  CC50 at 24 h: 18.8 µM
Chikungunya virus [5]
  EC50: 6.55 µM
  inhibition: Dose-dependent effect

## CCCNC(=O)C1CCN(C(=O)c2cc3sc(-c4ccccc4)cc3n2Cc2ccc(OC)cc2)CC1
[1]
  viability at 24 h: > 80%
Chikungunya virus [2]
  EC50: 3.85 µM
[3]
  selectivity ratio: > 26
[4]
  CC50 at 24 h: > 100 µM
Chikungunya virus [5]
  EC50: 3.08 µM
  inhibition: Dose-dependent effect

## CCCNC(=O)C1CCN(C(=O)c2cc3sc(C#N)cc3n2Cc2ccc(OC)cc2)CC1
[1]
  viability at 24 h: > 80%
Chikungunya virus [2]
  EC50: 4.9 µM
[3]
  selectivity ratio: > 20
[4]
  CC50 at 24 h: > 100 µM
Chikungunya virus [5]
  EC50: 8.23 µM
  inhibition: Dose-dependent effect

## COc1ccc(Cn2c(C(=O)N3CCN(Cc4ccccc4)CC3)cc3sc(CNC(C)c4ccccc4)cc32)cc1 (configuration not stated)
[1]
  viability at 24 h: > 80%
Chikungunya virus [2]
  EC50: 9.44 µM
[3]
  selectivity ratio: > 11
[4]
  CC50 at 24 h: > 100 µM
Chikungunya virus [5]
  EC50: 25.5 µM
  inhibition: Dose-dependent effect

## COc1ccc(Cn2c(C(=O)N3CCN(Cc4ccccc4)CC3)cc3sc(C(C)=O)cc32)cc1
[1]
  viability at 24 h: > 80%
Chikungunya virus [2]
  EC50: 17 µM
[3]
  selectivity ratio: > 5.9
[4]
  CC50 at 24 h: > 100 µM

## CCCNC(=O)C1CCN(C(=O)c2c(Br)c3sccc3n2Cc2ccc(OC)cc2)CC1
[1]
  viability at 24 h: > 80%
Chikungunya virus [2]
  EC50: 7.75 µM
[3]
  selectivity ratio: 4.1
[4]
  CC50 at 24 h: 31.6 µM
Chikungunya virus [5]
  EC50: 14 µM
  inhibition: Dose-dependent effect

## CCCNC(=O)C1CCN(C(=O)c2cc3sc(C)cc3n2Cc2ccc(OC)cc2)CC1
[1]
  viability at 24 h: > 80%
Chikungunya virus [2]
  EC50: 3.6 µM
[3]
  selectivity ratio: 10
[4]
  CC50 at 24 h: 36.3 µM
Chikungunya virus [5]
  EC50: 3.27 µM
  inhibition: Dose-dependent effect

## COc1ccc(Cn2c(C(=O)N3CCN(Cc4ccccc4)CC3)c(CNC(C)c3ccccc3)c3sccc32)cc1 (configuration not stated)
[1]
  viability at 24 h: > 80%
Chikungunya virus [2]
  EC50: 23 µM
[3]
  selectivity ratio: > 4.3
[4]
  CC50 at 24 h: > 100 µM

## CCCNC(=O)C1CCN(C(=O)c2cc3sc(CO)cc3n2Cc2ccc(OC)cc2)CC1
Chikungunya virus [6]
  inhibition: Dose-dependent effect
Chikungunya virus [7]
  inhibition: Dose-dependent effect
[1]
  viability at 24 h: > 80%
Chikungunya virus [2]
  EC50: 4.33 µM
Chikungunya virus [8]
  inhibition at 5 µM: 60%
[3]
  selectivity ratio: 3.6
[4]
  CC50 at 24 h: 15.5 µM
Chikungunya virus [9]
  Activity: Dose-dependent effect
Chikungunya virus [5]
  EC50: 2.39 µM
  inhibition: Dose-dependent effect
Chikungunya virus [10]
  inhibition: Dose-dependent effect
Chikungunya virus [13]
  Activity: Dose-dependent effect
Chikungunya virus [14]
  inhibition: Dose-dependent effect
HEK293
  Activity: Non-toxic

## COc1ccc(Cn2c(C(N)=O)cc3sccc32)cc1
[1]
  viability at 24 h: > 80%
Chikungunya virus [2]
  EC50: 36 µM
[3]
  selectivity ratio: > 2.8
[4]
  CC50 at 24 h: > 100 µM

## CCCNC(=O)C1CCN(C(=O)c2cc3sc(CNCc4ccccc4)cc3n2Cc2ccc(OC)cc2)CC1
[1]
  viability at 24 h: > 80%
Chikungunya virus [2]
  EC50: 11.2 µM
[3]
  selectivity ratio: 4.2
[4]
  CC50 at 24 h: 46.8 µM
